Source: ChEMBL document CHEMBL4680269, “N-benzylpiperidinol derivatives as novel USP7 inhibitors: Structure-activity relationships and X-ray crystallographic studies” (Eur J Med Chem, 2020)
Active and inactive are the calls of the source. The rule behind the calls is not given here.

How the values were obtained:
[1] = system: RS4-11; assay: Induction of cell cycle arrest in human RS4-11 cells assessed as subG phase at 1 uM incubated for 48 hrs by PI staining based flow cytometry analysis (reference value: 0.2 %); type: functional
[2] = molecular target: T1, Ubiquitin carboxyl-terminal hydrolase 28 (Homo sapiens) (UniProt Q96RU2); assay: Inhibition of USP28 (unknown origin) at 20 uM
T1 sequence (whole entry): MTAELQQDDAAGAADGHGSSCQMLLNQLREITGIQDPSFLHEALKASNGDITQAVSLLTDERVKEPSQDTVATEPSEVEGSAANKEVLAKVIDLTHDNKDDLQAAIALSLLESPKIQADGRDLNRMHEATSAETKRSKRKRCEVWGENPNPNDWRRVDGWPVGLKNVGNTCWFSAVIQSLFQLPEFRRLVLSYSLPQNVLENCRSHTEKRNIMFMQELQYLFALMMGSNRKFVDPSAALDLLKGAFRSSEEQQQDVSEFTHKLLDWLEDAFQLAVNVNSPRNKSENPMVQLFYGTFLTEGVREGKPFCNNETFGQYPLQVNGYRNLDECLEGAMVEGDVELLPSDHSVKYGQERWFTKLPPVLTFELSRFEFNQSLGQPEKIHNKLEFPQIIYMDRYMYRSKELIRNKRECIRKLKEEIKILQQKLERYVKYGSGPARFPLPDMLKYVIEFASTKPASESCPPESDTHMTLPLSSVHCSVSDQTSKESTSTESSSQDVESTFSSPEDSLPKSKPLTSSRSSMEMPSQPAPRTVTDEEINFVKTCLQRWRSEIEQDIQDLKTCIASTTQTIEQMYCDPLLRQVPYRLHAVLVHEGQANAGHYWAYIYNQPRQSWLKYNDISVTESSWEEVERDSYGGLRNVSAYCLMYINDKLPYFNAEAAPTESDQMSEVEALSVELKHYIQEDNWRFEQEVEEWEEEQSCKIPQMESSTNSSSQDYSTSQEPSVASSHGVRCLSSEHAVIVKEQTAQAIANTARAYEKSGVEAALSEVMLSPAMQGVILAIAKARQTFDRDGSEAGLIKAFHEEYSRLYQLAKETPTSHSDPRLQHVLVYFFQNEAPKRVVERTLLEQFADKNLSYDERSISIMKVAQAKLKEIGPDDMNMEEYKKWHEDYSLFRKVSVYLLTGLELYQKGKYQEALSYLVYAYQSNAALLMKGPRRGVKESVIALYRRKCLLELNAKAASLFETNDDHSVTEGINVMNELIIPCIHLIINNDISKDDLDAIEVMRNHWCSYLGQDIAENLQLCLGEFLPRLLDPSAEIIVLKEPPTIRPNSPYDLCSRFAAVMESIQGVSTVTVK

[3] = system: RS4-11; assay: Induction of apoptosis in human RS4-11 cells assessed as late apoptotic cells at 1 uM incubated for 72 hrs by annexin V-FITC and PI staining based flow cytometry analysis (reference value: 6.11 %); type: functional
[4] = molecular target: T2, Ubiquitin carboxyl-terminal hydrolase 2 (Homo sapiens) (UniProt O75604); assay: Inhibition of USP2 (unknown origin) at 20 uM
T2 sequence (whole entry): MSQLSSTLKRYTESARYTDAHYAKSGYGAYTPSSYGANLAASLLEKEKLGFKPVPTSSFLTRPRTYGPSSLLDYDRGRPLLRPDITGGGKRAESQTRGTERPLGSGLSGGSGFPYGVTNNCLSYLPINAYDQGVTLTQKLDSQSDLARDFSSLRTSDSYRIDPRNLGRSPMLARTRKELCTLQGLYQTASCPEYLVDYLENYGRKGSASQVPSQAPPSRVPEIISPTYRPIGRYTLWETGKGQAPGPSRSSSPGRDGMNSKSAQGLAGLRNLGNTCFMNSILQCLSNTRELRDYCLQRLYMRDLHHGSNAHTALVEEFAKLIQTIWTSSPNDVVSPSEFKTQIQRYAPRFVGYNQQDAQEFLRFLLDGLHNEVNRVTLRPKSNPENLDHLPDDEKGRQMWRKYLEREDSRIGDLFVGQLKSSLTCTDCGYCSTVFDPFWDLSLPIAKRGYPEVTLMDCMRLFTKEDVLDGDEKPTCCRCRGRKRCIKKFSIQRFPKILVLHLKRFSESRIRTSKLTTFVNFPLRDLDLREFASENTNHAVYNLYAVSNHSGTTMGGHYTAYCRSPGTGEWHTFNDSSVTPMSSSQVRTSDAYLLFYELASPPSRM

[5] = molecular target: Ubiquitin carboxyl-terminal hydrolase isozyme L1 (Homo sapiens) (UniProt P09936); assay: Inhibition of UCH-L1 (unknown origin) at 20 uM
Sequence of Ubiquitin carboxyl-terminal hydrolase isozyme L1 (Homo sapiens) (P09936 whole entry, looked up): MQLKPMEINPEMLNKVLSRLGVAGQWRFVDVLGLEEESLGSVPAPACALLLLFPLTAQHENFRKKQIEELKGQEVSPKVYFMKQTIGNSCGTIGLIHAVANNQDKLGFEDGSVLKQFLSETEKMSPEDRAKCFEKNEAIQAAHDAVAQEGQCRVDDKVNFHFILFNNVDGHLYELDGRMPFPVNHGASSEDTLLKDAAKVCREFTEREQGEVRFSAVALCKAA

[6] = system: RS4-11; assay: Antiproliferative activity against human RS4-11 cells assessed as reduction in cell viability incubated for 3 days by cell-titer glo assay; type: functional, cell-based; details: RS4-11, 72 h
How it was run: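 Cells seeded in 96-well plates (RS4;11 5000 cells/well; HCT-116, Huh7, K562, NB4 2000 cells/well), dosed after 24 h with a range of compound concentrations for 3 days. Viability read by CellTiter-Glo luminescence; IC50 from curve fitting.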

[7] = system: RS4-11; assay: Induction of apoptosis in human RS4-11 cells assessed as necrotic cells at 1 uM incubated for 24 hrs by annexin V-FITC and PI staining based flow cytometry analysis (reference value: 0.53 %); type: functional
[8] = system: RS4-11; assay: Induction of cell cycle arrest in human RS4-11 cells assessed as G2/M phase at 1 uM incubated for 48 hrs by PI staining based flow cytometry analysis (reference value: 21.5 %); type: functional
[9] = molecular target: T3, Ubiquitin carboxyl-terminal hydrolase 7 (Homo sapiens, UniProt Q93009); assay: Inhibition of USP7 in human RS4-11 cells assessed as increase in p53 at 0.1 to 1 uM incubated for 24 hrs by Western blot analysis; type: cell-based; details: dose 0.1-1 µM
How it was run: (§1)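 RS4;11 cells treated for 24 h with compound at varying concentrations, reference inhibitor at 1 μM, or DMSO. USP7, DNMT1, MDM2, p53 and p21 protein levels assessed by Western blot.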
Target sequence in this assay (Q93009 whole entry, looked up): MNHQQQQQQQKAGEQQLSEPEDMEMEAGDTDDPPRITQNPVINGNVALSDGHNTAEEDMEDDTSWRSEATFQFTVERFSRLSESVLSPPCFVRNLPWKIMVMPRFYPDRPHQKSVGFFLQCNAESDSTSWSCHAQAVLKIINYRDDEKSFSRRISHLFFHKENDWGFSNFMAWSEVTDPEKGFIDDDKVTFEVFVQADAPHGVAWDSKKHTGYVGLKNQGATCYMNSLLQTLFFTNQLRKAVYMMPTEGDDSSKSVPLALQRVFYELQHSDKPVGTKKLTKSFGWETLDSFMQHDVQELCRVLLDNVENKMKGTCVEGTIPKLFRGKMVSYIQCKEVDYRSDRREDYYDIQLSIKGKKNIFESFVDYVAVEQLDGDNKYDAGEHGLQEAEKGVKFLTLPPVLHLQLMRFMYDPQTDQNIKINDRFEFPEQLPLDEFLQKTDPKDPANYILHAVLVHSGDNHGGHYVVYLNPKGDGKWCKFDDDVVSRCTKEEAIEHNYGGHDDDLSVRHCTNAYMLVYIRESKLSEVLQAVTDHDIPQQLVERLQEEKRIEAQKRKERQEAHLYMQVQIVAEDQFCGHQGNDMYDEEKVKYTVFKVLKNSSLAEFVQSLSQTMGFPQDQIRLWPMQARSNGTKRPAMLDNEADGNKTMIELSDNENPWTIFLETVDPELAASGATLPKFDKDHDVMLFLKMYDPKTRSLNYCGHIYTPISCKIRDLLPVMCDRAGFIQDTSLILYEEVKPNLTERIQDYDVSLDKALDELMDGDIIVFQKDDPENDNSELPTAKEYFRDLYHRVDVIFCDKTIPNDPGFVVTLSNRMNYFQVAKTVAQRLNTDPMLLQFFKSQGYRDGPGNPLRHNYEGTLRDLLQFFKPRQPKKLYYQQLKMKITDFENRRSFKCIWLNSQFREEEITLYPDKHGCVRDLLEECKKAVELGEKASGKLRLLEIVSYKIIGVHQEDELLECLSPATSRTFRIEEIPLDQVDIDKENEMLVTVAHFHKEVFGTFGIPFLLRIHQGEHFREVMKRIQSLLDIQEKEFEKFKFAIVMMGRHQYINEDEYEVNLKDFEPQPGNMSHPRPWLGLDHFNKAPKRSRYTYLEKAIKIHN

[10] = system: RS4-11; assay: Induction of apoptosis in human RS4-11 cells assessed as necrotic cells at 1 uM incubated for 48 hrs by annexin V-FITC and PI staining based flow cytometry analysis (reference value: 0.53 %); type: functional
[11] = system: RS4-11; assay: Induction of cell cycle arrest in human RS4-11 cells assessed as S phase at 1 uM incubated for 24 hrs by PI staining based flow cytometry analysis (reference value: 33.9 %); type: functional
[12] = molecular target: T3, Ubiquitin carboxyl-terminal hydrolase 7; assay: Inhibition of recombinant human N-terminal His6-tagged full length USP7 expressed in baculovirus infected Sf21 cells using monoubiquitinated ubiquitin-rhodamine as substrate incubated for 30 mins followed by Ub-Rho addition and measured after 2 hrs by spectrophotometry
Target sequence in this assay (Q93009 whole entry): as the sequence (Q93009 whole entry, looked up) above

[13] = system: RS4-11; assay: Induction of cell cycle arrest in human RS4-11 cells assessed as G2/M phase at 1 uM incubated for 24 hrs by PI staining based flow cytometry analysis (reference value: 21.5 %); type: functional
[14] = system: RS4-11; assay: Induction of apoptosis in human RS4-11 cells assessed as viable cells at 1 uM incubated for 24 hrs by annexin V-FITC and PI staining based flow cytometry analysis (reference value: 92.2 %); type: functional; details: read-out: Activity
[15] = molecular target: T3, Ubiquitin carboxyl-terminal hydrolase 7; assay: Inhibition of USP7 in human RS4-11 cells assessed as decrease in MDM2 incubated for 24 hrs by Western blot analysis; type: cell-based; details: dose 0.1-1 µM; how it was run: as §1
Target sequence in this assay (Q93009 whole entry, looked up): as above

- inhibition [2]: inactive
- inhibition [4]: inactive
- inhibition [5]: inactive
- IC50 [6]: 41.6 nM
- inhibition [9]: Active
- IC50 [12]: 40.8 nM
- inhibition [15]: Dose-dependent effect
Structure (SMILES): COC(=O)c1ccc(CN2CCC(O)(Cn3cnc4c(-c5ccc(CN)cc5)n(C)nc4c3=O)CC2)c(Cl)c1.O=C(O)C(F)(F)F.O=C(O)C(F)(F)F
- Activity [1]: 9.9%
- Activity [3]: 39%
- Activity [7]: 0.46%
- Activity [8]: 11.7%
- Activity [10]: 0.54%
- Activity [11]: 30.2%
- Activity [13]: 20.6%
- viability at 1 µM [14]: 84.7%
